Source: ChEMBL document CHEMBL1152488, “Synthesis and evaluation of pyrido[1,2-a]pyrimidines as inhibitors of nitric oxide synthases” (Eur J Med Chem, 2009)

Assays:
RAW264.7 = experiment: Cytotoxicity against mouse RAW264.7 cells at 100 uM; type: cell-based; conditions: raw264.7, 100 µM
[1] = target: T1, Nitric oxide synthase, inducible (Mus musculus) (UniProt P29477); experiment: Inhibition of mouse recombinant iNOS expressed in Escherichia coli assessed as conversion of [gamma-14C]L-arginine to [14C]L-citrulline at 100 uM by radioactive assay relative to control; parameters: scale not given: the % may be the effect or the level left
T1 sequence (whole entry): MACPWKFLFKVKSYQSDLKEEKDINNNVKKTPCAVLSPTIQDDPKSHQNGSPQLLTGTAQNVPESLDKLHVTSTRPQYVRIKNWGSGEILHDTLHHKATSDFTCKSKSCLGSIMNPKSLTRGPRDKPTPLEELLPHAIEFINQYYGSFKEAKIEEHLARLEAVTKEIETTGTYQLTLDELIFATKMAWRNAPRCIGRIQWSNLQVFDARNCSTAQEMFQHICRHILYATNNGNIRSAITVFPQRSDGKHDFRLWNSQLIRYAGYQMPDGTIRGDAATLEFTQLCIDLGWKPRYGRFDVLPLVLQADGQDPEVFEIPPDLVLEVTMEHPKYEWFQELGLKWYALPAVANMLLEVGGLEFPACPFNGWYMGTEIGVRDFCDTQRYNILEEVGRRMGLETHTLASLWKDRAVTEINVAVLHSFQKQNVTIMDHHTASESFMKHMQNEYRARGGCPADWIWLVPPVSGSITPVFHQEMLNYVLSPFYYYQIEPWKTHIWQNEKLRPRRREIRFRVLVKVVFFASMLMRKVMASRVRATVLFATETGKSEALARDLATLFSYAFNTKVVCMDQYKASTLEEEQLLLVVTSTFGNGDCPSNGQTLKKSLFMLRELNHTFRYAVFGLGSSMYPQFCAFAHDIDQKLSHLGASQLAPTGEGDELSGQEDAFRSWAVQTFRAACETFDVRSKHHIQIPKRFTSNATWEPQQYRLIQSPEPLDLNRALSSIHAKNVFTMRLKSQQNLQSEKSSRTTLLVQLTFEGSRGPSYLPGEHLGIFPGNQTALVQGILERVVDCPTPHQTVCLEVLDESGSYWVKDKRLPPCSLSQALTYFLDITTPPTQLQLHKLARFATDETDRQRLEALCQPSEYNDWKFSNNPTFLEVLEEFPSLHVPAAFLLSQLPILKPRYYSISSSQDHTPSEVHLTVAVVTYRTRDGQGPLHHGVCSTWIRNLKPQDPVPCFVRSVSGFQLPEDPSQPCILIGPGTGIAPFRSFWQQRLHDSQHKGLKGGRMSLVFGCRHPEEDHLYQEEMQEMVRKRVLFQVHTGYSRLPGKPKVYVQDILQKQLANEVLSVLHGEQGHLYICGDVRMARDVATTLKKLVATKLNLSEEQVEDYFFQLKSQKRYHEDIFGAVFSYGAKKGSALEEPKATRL
Outline: (§1)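 Purified enzymes: rat nNOS from S. cerevisiae, murine iNOS and bovine eNOS from E. coli. Reaction 5 min at 37 °C in 50 mM Hepes pH 7.4 with DTT, 1 mM NADPH, H4B, FAD, FMN, [14C]L-arginine (2.5 µM L-arginine) and 100 µM compound in 1% DMSO. nNOS/eNOS also got 1 mM CaCl2 and CaM, which iNOS lacked. [14C]citrulline isolated on Dowex and counted by scintillation; % of DMSO control, n=3.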

[2] = target: Nitric oxide synthase 1 (Rattus norvegicus) (UniProt P29476); experiment: Inhibition of rat recombinant nNOS expressed in Saccharomyces cerevisiae assessed as conversion of [gamma-14C]L-arginine to [14C]L-citrulline at 100 uM by radioactive assay relative to control; parameters: scale not given: the % may be the effect or the level left; outline: as §1
[3] = target: T2, Nitric oxide synthase 3 (Bos taurus) (UniProt P29473); experiment: Inhibition of bovine eNOS expressed in insect Sf9 cells assessed as residual activity at 100 uM by Griess assay relative to control
T2 sequence (whole entry): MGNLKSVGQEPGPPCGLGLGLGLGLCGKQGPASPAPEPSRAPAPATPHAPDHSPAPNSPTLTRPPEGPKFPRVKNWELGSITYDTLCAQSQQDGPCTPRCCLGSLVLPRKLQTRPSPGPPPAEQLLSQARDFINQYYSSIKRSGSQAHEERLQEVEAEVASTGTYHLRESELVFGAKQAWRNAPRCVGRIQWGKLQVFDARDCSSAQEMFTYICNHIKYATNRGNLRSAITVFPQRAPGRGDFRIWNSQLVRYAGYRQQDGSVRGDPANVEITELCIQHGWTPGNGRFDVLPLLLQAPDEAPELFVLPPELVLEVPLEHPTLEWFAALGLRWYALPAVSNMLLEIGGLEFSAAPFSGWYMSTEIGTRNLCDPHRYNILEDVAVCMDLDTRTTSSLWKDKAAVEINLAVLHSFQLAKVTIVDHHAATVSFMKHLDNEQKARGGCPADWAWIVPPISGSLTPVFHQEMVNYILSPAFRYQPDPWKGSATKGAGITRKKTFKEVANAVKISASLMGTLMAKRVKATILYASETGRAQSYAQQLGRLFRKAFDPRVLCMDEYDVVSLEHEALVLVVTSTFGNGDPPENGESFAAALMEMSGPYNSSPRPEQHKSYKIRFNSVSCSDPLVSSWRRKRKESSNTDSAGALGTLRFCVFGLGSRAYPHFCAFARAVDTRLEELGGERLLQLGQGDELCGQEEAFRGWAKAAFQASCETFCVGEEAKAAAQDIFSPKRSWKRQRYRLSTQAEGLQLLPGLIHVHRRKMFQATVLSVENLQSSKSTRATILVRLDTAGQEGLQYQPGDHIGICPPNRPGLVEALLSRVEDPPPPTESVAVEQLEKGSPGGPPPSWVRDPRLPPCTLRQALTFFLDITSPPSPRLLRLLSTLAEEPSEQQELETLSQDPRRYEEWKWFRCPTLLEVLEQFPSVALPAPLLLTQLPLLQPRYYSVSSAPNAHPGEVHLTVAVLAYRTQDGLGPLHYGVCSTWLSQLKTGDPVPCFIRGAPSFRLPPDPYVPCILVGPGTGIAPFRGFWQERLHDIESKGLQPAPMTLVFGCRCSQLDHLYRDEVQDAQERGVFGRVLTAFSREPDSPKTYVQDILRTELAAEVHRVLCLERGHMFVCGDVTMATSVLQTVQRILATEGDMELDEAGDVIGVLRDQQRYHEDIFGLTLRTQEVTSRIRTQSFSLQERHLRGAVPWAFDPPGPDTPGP
Outline: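 Bovine eNOS from Sf9 cells. Reaction: triethanolamine buffer pH 7.5, 0.5 mM Ca2+, 10 µg/ml CaM, 10 µM H4B, FAD, FMN, 0.5 mM NADPH, 1 mM L-arginine, with 100 µM compound, 20 min at 37 °C. After NADPH removal by LDH/pyruvate, nitrite measured by Griess at 543 nm. Expressed as % residual activity versus 1% DMSO control, 5 experiments.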

[4] = target: T1, Nitric oxide synthase, inducible (Mus musculus); experiment: Inhibition of mouse iNOS expressed in insect Sf9 cells assessed as residual activity at 100 uM by Griess assay relative to control
Outline: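 Murine iNOS produced in Sf9 insect cells. Buffer: 50 mM triethanolamine pH 7.5, 1 mM CHAPS, 10 mM 2-mercaptoethanol, 0.5 mM EDTA. Additions: 1 mM Mg2+, 5 µM FAD, 5 µM FMN, 0.5 mM NADPH, 10 µM H4B, 10 µg/ml CaM, 1 mM L-arginine. Compound at 100 µM final, 37 °C for 20 min. NADPH removed with LDH/pyruvate, then Griess read at 543 nm. Values are % of 1% DMSO control, 5 experiments.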

[5] = target: T1, Nitric oxide synthase, inducible (Mus musculus); experiment: Inhibition of iNOS in LPS and IFN-gamma-stimulated mouse RAW264.7 cells assessed as inhibition of nitrite accumulation at 100 uM after 15 hrs by Griess assay; type: cell-based
Outline: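 RAW 264.7 macrophages seeded at 100,000 cells/well in RPMI 1640 with 5% FCS and grown 24 h. Stimulated with 40 U/ml γ-IFN and 50 ng/ml LPS, with compound at 100 µM in 1% DMSO, for 15 h at 37 °C. Supernatant nitrite measured with Griess reagent at 550 nm against an NaNO2 calibration; 6–8 determinations.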

[6] = target: T1, Nitric oxide synthase, inducible (Mus musculus); experiment: Inhibition of mouse recombinant iNOS expressed in Escherichia coli assessed as NADPH consumption at 100 uM after 2 mins by spectrophotometry
Outline: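 Murine iNOS from E. coli (15–50 nM final) in 50 mM Hepes pH 7.4 with 5 mM DTT, 100 µM CaCl2, 200 µM NADPH, 10 µM H4B, 100 µM L-arginine and 100 µM compound. Cofactors and compound preincubated 2 min at 37 °C, enzyme added, and A340 followed for 3 min (ε 6.2 mM-1 cm-1). Given as % of 1% DMSO control NADPH oxidase rate.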

[7] = target: T2, Nitric oxide synthase 3 (Bos taurus); experiment: Inhibition of bovine recombinant eNOS expressed in Escherichia coli assessed as conversion of [gamma-14C]L-arginine to [14C]L-citrulline at 100 uM by radioactive assay relative to control; parameters: scale not given: the % may be the effect or the level left; outline: as §1
[8] = target: T3, Nitric oxide synthase 3 (Homo sapiens) (UniProt P29474); experiment: Inhibition of human eNOS assessed as residual activity at 100 uM by Griess assay relative to control
T3 sequence (whole entry): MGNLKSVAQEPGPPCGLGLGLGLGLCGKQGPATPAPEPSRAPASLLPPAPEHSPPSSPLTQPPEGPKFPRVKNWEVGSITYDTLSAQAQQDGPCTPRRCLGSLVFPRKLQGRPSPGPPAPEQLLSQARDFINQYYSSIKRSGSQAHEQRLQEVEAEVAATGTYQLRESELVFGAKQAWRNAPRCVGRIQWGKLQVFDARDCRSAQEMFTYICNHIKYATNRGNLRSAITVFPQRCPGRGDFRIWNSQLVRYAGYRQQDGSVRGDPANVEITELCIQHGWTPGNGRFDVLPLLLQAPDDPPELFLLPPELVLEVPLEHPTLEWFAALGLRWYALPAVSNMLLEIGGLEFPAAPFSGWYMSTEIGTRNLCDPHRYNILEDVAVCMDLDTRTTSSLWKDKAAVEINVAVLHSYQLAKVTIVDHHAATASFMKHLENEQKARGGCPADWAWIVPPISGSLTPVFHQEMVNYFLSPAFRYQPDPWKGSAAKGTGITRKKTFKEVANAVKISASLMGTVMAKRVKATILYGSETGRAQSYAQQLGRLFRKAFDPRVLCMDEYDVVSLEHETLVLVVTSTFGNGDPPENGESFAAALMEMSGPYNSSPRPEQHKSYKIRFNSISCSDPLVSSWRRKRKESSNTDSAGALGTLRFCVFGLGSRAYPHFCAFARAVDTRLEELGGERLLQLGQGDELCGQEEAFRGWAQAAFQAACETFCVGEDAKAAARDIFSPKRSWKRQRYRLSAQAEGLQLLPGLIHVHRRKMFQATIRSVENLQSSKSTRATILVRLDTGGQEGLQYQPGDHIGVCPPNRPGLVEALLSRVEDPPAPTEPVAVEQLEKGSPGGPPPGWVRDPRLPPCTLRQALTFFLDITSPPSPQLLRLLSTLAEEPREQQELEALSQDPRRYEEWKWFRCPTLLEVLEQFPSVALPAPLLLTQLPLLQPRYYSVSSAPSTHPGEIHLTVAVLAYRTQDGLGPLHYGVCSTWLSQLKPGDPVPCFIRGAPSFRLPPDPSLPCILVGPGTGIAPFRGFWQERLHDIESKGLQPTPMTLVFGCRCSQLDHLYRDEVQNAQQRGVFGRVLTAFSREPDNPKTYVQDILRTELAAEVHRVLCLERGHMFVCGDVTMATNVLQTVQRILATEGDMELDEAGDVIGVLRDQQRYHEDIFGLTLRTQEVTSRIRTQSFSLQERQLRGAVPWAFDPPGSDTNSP
Outline: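 Human eNOS expressed in Pichia pastoris. Incubated 20 min at 37 °C in triethanolamine pH 7.5 with 0.5 mM Ca2+, CaM, H4B 10 µM, FAD/FMN 5 µM, NADPH 0.5 mM, L-arginine 1 mM and compound at 100 µM final. Nitrite read by Griess (543 nm) after LDH/pyruvate NADPH removal; % of 1% DMSO control from 5 experiments.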

[9] = target: Nitric oxide synthase, inducible (Homo sapiens) (UniProt P35228); experiment: Inhibition of human iNOS expressed in insect Sf9 cells assessed as residual activity at 100 uM by Griess assay relative to control
Outline: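 Human iNOS made in Sf9 cells, incubated at 37 °C for 20 min in 50 mM triethanolamine pH 7.5 with 1 mM Mg2+, FAD/FMN 5 µM each, 0.5 mM NADPH, 10 µM H4B, CaM and 1 mM L-arginine. Compound 100 µM final. NADPH cleared with lactate dehydrogenase/pyruvate before Griess reaction (543 nm). Residual activity relative to 1% DMSO control; mean of 5 experiments.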

[10] = Lipophilicity, log D at pH 7.4 by HPLC method; conditions: buffer

Nitric oxide synthase 1 (Rattus norvegicus), sequence (P29476 whole entry): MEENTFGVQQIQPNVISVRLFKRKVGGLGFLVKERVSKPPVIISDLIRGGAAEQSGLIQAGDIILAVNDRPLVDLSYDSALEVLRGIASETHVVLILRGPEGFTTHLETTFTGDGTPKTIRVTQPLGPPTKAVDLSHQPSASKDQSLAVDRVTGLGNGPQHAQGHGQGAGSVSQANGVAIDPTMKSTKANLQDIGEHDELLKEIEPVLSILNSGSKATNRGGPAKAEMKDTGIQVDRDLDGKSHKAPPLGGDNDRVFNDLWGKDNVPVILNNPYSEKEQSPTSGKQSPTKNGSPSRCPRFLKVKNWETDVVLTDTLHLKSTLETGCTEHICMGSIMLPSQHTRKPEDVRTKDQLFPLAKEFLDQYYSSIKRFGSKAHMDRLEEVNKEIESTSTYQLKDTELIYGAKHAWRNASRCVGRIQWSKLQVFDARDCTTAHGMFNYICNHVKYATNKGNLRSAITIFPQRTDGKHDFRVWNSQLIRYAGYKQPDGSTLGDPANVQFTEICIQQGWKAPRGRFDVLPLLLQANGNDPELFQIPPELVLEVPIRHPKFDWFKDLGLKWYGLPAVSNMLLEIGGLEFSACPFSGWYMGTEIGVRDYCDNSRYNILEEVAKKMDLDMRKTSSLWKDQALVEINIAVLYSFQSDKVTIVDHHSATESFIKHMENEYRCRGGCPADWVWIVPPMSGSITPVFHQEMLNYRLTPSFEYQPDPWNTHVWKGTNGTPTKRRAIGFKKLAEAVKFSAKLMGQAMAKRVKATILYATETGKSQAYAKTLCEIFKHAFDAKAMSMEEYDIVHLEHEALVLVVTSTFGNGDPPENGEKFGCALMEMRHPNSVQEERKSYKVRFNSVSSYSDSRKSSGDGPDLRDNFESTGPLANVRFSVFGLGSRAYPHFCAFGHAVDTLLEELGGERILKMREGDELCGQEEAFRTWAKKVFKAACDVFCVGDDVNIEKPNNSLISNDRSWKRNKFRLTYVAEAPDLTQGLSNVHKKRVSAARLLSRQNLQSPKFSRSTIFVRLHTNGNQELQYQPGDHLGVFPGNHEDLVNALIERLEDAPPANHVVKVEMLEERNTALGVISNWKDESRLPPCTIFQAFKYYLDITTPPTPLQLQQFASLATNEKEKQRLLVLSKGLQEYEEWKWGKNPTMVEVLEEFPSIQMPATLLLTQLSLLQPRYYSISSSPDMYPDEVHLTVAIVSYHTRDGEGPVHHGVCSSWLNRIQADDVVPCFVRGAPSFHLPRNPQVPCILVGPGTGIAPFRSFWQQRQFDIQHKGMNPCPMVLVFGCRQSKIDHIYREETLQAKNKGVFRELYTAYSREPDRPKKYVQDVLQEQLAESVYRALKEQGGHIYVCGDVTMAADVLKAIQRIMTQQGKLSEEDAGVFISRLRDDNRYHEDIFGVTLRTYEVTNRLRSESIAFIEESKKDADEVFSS
Nitric oxide synthase, inducible (Homo sapiens), sequence (P35228 whole entry): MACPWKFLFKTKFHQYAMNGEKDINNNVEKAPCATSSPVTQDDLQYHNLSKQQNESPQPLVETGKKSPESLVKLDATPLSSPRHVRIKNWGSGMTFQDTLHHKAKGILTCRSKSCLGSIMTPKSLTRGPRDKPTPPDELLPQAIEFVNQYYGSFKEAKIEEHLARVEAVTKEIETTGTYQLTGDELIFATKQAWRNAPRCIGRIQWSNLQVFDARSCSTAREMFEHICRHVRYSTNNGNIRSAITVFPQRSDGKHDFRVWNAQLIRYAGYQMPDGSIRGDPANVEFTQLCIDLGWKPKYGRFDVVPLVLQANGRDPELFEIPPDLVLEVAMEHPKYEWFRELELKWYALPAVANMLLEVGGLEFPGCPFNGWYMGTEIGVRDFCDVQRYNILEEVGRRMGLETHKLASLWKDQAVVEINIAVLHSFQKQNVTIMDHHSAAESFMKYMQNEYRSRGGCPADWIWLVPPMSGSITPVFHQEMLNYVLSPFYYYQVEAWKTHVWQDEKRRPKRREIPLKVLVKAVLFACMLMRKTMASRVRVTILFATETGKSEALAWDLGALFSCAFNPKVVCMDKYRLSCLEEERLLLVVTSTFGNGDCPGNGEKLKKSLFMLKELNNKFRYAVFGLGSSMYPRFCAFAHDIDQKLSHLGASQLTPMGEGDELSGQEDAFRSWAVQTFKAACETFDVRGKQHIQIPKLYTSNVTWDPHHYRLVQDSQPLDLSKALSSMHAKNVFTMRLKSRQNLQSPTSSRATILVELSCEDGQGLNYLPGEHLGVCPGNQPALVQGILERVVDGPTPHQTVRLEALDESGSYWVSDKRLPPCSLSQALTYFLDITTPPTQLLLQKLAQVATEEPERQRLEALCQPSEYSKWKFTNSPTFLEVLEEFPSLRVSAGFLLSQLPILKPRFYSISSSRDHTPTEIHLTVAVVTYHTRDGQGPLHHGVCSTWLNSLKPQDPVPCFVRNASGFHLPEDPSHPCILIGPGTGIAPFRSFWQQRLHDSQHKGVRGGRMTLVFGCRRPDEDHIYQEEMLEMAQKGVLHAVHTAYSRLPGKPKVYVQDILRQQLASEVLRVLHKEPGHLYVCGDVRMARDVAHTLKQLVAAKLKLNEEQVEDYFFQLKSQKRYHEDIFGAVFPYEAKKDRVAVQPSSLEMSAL

| Activity [1] [%] | Activity [2] [%] | Activity [3] [%] | Activity [4] [%] | inhibition [5] [%] | Remaining NADPH oxidation rate (% of DMSO control) [6] [%] | Activity [7] [%] | Activity [8] [%] | Activity [9] [%] | logD [10] | SMILES | Activity (RAW264.7) |
| --- | --- | --- | --- | --- | --- | --- | --- | --- | --- | --- | --- |
| 100 | 92 | 94 | 86 | 60 | 91 | 100 |  |  |  | Cc1ccc(C(=O)C2CN=C3C=CC=CN3C2)cc1.[O-][Cl+3]([O-])([O-])O (stereo unspecified) | Non-toxic |
|  |  |  |  | 98 |  |  | 84 | 106 | 2.8 | CC1=CC=CC2=NCC(C(=O)c3ccc(-c4ccc(Br)cc4)cc3)CN12.[O-][Cl+3]([O-])([O-])O (stereo unspecified) | Non-toxic |
| 96 | 48 | 95 | 102 | 67 | 89 | 94 |  |  |  | COc1ccc(C(=O)C2CN=C3C(C)=CC=CN3C2)cc1OC (stereo unspecified) | Non-toxic |
